Data reported in ChEMBL document CHEMBL4689842, “EUbOPEN Chemogenomics Library wave 1” (2021).

System: HEK-293T
Assay: Multiplex assay against HEK293T;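 on Population Tubulin-Different-Phenotype (%): share of the cells with healthy nuclei that show this phenotype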
Type: toxicity, cell-based
Conditions: human
Summary of the method: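 Compound was added to live cells that had been stained at seeding with Hoechst33342, BioTracker Green Microtubule Cytoskeleton Dye, MitoTracker Red and Annexin V Alexa Fluor 680, and imaging followed on a CQ1 microscope at 37°C and 5% CO2. CellPathfinder machine-learning gating divided cells into Hoechst high-intensity objects or normal cells, normal cells into healthy, pyknosed or fragmented nuclei, and pyknosed cells into mitotic or apoptotic. Tubulin, mitochondrial-mass and membrane-permeability phenotypes are per cents of healthy-nucleus cells.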

[1] = 12 h, 1 µM, compound concentration 1 uM, replicate 1
[2] = 12 h, 1 µM, compound concentration 1 uM, replicate 2
[3] = 12 h, 10 µM, compound concentration 10 uM, replicate 1
[4] = 12 h, 10 µM, compound concentration 10 uM, replicate 2
[5] = 24 h, 1 µM, compound concentration 1 uM, replicate 1
[6] = 24 h, 1 µM, compound concentration 1 uM, replicate 2
[7] = 24 h, 10 µM, compound concentration 10 uM, replicate 1
[8] = 24 h, 10 µM, compound concentration 10 uM, replicate 2

Compound: CC[C@H](Nc1ncnc2[nH]cnc12)c1nc2cccc(F)c2c(=O)n1-c1ccccc1 [IDELALISIB]
- Population Apoptotic (%) [1]: 22%
- Population Fragmented Nuclei (%) [1]: 18%
- Population Healthy Nuclei (%) [1]: 46%
- Population Hoechst High Intensity Objects (%) [1]: 14%
- Population Membrane Permeable-Phenotype (%) [1]: 12%
- Population Mitochondria Different-Phenotype (%) [1]: 15%
- Population Mitotic Cells (%) [1]: 77%
- Population Normal (%) [1]: 85%
- Population Pyknosed Nuclei (%) [1]: 34%
- Population Tubulin-Different-Phenotype (%) [1]: 29%
- Total Cell Count [1]: 588
- Population Apoptotic (%) [2]: 10%
- Population Fragmented Nuclei (%) [2]: 5%
- Population Healthy Nuclei (%) [2]: 85%
- Population Hoechst High Intensity Objects (%) [2]: 3%
- Population Membrane Permeable-Phenotype (%) [2]: 11%
- Population Mitochondria Different-Phenotype (%) [2]: 18%
- Population Mitotic Cells (%) [2]: 89%
- Population Normal (%) [2]: 96%
- Population Pyknosed Nuclei (%) [2]: 9%
- Population Tubulin-Different-Phenotype (%) [2]: 64%
- Total Cell Count [2]: 1315
- Population Apoptotic (%) [3]: 18%
- Population Fragmented Nuclei (%) [3]: 15%
- Population Healthy Nuclei (%) [3]: 60%
- Population Hoechst High Intensity Objects (%) [3]: 9%
- Population Membrane Permeable-Phenotype (%) [3]: 4%
- Population Mitochondria Different-Phenotype (%) [3]: 3%
- Population Mitotic Cells (%) [3]: 81%
- Population Normal (%) [3]: 91%
- Population Pyknosed Nuclei (%) [3]: 23%
- Population Tubulin-Different-Phenotype (%) [3]: 2%
- Total Cell Count [3]: 500
- Population Apoptotic (%) [4]: 8%
- Population Fragmented Nuclei (%) [4]: 8%
- Population Healthy Nuclei (%) [4]: 86%
- Population Hoechst High Intensity Objects (%) [4]: 2%
- Population Membrane Permeable-Phenotype (%) [4]: 1%
- Population Mitochondria Different-Phenotype (%) [4]: 10%
- Population Mitotic Cells (%) [4]: 91%
- Population Normal (%) [4]: 97%
- Population Pyknosed Nuclei (%) [4]: 5%
- Population Tubulin-Different-Phenotype (%) [4]: 7%
- Total Cell Count [4]: 1603
- Population Apoptotic (%) [5]: 17%
- Population Fragmented Nuclei (%) [5]: 14%
- Population Healthy Nuclei (%) [5]: 67%
- Population Hoechst High Intensity Objects (%) [5]: 10%
- Population Membrane Permeable-Phenotype (%) [5]: 16%
- Population Mitochondria Different-Phenotype (%) [5]: 12%
- Population Mitotic Cells (%) [5]: 82%
- Population Normal (%) [5]: 89%
- Population Pyknosed Nuclei (%) [5]: 18%
- Population Tubulin-Different-Phenotype (%) [5]: 48%
- Total Cell Count [5]: 613
- Population Apoptotic (%) [6]: 8%
- Population Fragmented Nuclei (%) [6]: 17%
- Population Healthy Nuclei (%) [6]: 77%
- Population Hoechst High Intensity Objects (%) [6]: 3%
- Population Membrane Permeable-Phenotype (%) [6]: 28%
- Population Mitochondria Different-Phenotype (%) [6]: 4%
- Population Mitotic Cells (%) [6]: 91%
- Population Normal (%) [6]: 96%
- Population Pyknosed Nuclei (%) [6]: 4%
- Population Tubulin-Different-Phenotype (%) [6]: 68%
- Total Cell Count [6]: 2065
- Population Apoptotic (%) [7]: 18%
- Population Fragmented Nuclei (%) [7]: 11%
- Population Healthy Nuclei (%) [7]: 77%
- Population Hoechst High Intensity Objects (%) [7]: 5%
- Population Membrane Permeable-Phenotype (%) [7]: 8%
- Population Mitochondria Different-Phenotype (%) [7]: 4%
- Population Mitotic Cells (%) [7]: 81%
- Population Normal (%) [7]: 94%
- Population Pyknosed Nuclei (%) [7]: 10%
- Population Tubulin-Different-Phenotype (%) [7]: 7%
- Total Cell Count [7]: 587
- Population Apoptotic (%) [8]: 3%
- Population Fragmented Nuclei (%) [8]: 29%
- Population Healthy Nuclei (%) [8]: 68%
- Population Hoechst High Intensity Objects (%) [8]: 3%
- Population Membrane Permeable-Phenotype (%) [8]: 5%
- Population Mitochondria Different-Phenotype (%) [8]: 1%
- Population Mitotic Cells (%) [8]: 96%
- Population Normal (%) [8]: 96%
- Population Pyknosed Nuclei (%) [8]: 2%
- Total Cell Count [8]: 2772
